This passage reports inhibition results from ChEMBL document CHEMBL1811881, “Development of 3-substituted-androsterone derivatives as potent inhibitors of 17β-hydroxysteroid dehydrogenase type 3” (Bioorg Med Chem, 2011).

As a reminder, the inhibition is how much of the control response was suppressed.

Common to all, as to assay type: cell-based
In assay [1] the target is T1, 17-beta-hydroxysteroid dehydrogenase type 3 (Homo sapiens) (UniProt P37058).
T1 sequence (whole entry): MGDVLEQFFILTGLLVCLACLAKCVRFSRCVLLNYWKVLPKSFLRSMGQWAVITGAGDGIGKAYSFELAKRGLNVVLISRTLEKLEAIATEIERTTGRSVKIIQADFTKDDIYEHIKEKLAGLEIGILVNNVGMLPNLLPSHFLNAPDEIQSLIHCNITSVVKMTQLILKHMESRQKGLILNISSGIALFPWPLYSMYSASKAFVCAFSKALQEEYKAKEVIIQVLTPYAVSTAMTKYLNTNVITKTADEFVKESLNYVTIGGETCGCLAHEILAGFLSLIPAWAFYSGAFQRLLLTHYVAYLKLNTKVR
Description: Inhibition of 17Beta-HSD3 expressed in intact HEK293 cells assessed as transformation of [14C]-4-androstene-3,17-dione into [14C]-testosterone in presence of NADPH at 0.1 uM after 1 hr incubation. In short, it runs like this: (§1)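 HEK-293 cells were grown in MEM with 10% FBS at 37 °C under 5% CO2, seeded at 200,000 cells/well, and transfected with 2 µg/well of a 17β-HSD3 expression plasmid. Intact cells then got 50 nM [4-14C]-4-androstene-3,17-dione plus inhibitor in ethanol (0.5% v/v) for 1 h. Radiolabelled steroids were extracted from the medium and quantified. Triplicate; % transformation was used to derive IC50.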

Assay [2] has as its target T1, 17-beta-hydroxysteroid dehydrogenase type 3 (Homo sapiens). The assay can be described thus: Inhibition of 17Beta-HSD3 expressed in homogenized HEK293 cells assessed as transformation of [14C]-4-androstene-3,17-dione into [14C]-testosterone in presence of NADPH at 0.1 uM. In short, it runs like this: (§2)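 HEK-293 cells overexpressing 17β-HSD3 were briefly homogenized. The enzyme assay measured conversion of 50 nM [4-14C]-4-androstene-3,17-dione to [14C]-testosterone with NADPH in excess (5 mM). Inhibitor was dissolved in ethanol, and the ethanol-only control was used to derive % inhibition at each concentration. Error 10%.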

For assay [3] the target is unchanged. The assay can be described thus: Inhibition of 17Beta-HSD3 expressed in homogenized HEK293 cells assessed as transformation of [14C]-4-androstene-3,17-dione into [14C]-testosterone in presence of NADPH at 0.01 uM. In short, it runs like this:
as §2

Assay [4] has the same target. Description: Inhibition of 17Beta-HSD3 expressed in homogenized HEK293 cells assessed as transformation of [14C]-4-androstene-3,17-dione into [14C]-testosterone in presence of NADPH at 1 uM. The essentials: as §2
For assay [5] the target is unchanged. The assay can be described thus: Inhibition of 17Beta-HSD3 expressed in intact HEK293 cells assessed as transformation of [14C]-4-androstene-3,17-dione into [14C]-testosterone in presence of NADPH at 1 uM after 1 hr incubation. In short, it runs like this:
as §1

For `CCN(CCN1C[C@]2(CC[C@@]3(C)[C@@H](CC[C@@H]4[C@@H]3CC[C@]3(C)C(=O)CC[C@@H]43)C2)OC1=O)C1CCCCC1`, the inhibition in assay [1] came to 2%; in assay [2], 21%; in assay [3], 2%; in assay [4], 72%.

As to `C[C@]12CC[C@@]3(C[C@@H]1CC[C@@H]1[C@@H]2CC[C@]2(C)C(=O)CC[C@@H]12)CN(CCC(CN1CCOCC1)OC(=O)CCC1CCCC1)C(=O)O3` (some centres not stated), the inhibition came out at 49% in assay [1], 79% in assay [2], 2% in assay [3] and 94% in assay [4].

Consider `C[C@]12CC[C@](O)(CN3CCN(Cc4cccc(Cl)c4)CC3)C[C@@H]1CC[C@@H]1[C@@H]2CC[C@]2(C)C(=O)CC[C@@H]12`, for which the inhibition in assay [5] came out at 75%; in assay [2], 85%; in assay [3], 26%.

Regarding `C[C@]12CC[C@](O)(CN3CCN(S(=O)(=O)c4cccc(C(F)(F)F)c4)CC3)C[C@@H]1CC[C@@H]1[C@@H]2CC[C@]2(C)C(=O)CC[C@@H]12`, the inhibition was 71% in assay [5], 82% in assay [2] and 21% in assay [3].

Turning to `C[C@]12CC[C@](O)(CN3CCCCC3)C[C@@H]1CC[C@@H]1[C@@H]2CC[C@]2(C)C(=O)CC[C@@H]12`, the inhibition was 23% in assay [5], 19% in assay [2], 9% in assay [3] and 69% in assay [4].

Turning to `CCCN(CCC)CCN1C[C@]2(CC[C@@]3(C)[C@@H](CC[C@@H]4[C@@H]3CC[C@]3(C)C(=O)CC[C@@H]43)C2)OC1=O`, the inhibition in assay [1] came out at 8%; in assay [2] it was 10%; in assay [3], 0%; in assay [4], 62%.

Take `Cc1cccc(S(=O)(=O)CCN2C[C@]3(CC[C@@]4(C)[C@@H](CC[C@@H]5[C@@H]4CC[C@]4(C)C(=O)CC[C@@H]54)C3)OC2=O)c1`: the inhibition in assay [1] turned out to be 5%; in assay [2], 52%; in assay [3], 0%; in assay [4], 93%.

As to `CCCN(CCN1C[C@]2(CC[C@@]3(C)[C@@H](CC[C@@H]4[C@@H]3CC[C@]3(C)C(=O)CC[C@@H]43)C2)OC1=O)C(=O)CC`, the inhibition in assay [1] was 25%; in assay [2], 35%; in assay [3] it was 0%; in assay [4], 80%.

As for `CN1CCN(C[C@@]2(O)CC[C@@]3(C)[C@@H](CC[C@@H]4[C@@H]3CC[C@]3(C)C(=O)CC[C@@H]43)C2)CC1`, the inhibition in assay [1] was found to be 2%; in assay [2], 0%; in assay [3], 0%; in assay [4] it was 40%.

As for `CCN(CCN1C[C@]2(CC[C@@]3(C)[C@@H](CC[C@@H]4[C@@H]3CC[C@]3(C)C(=O)CC[C@@H]43)C2)OC1=O)Cc1ccccc1`, the inhibition was found to be 40% in assay [1], 71% in assay [2], 14% in assay [3] and 93% in assay [4].

`C[C@@H]1CN(Cc2cccc(Cl)c2)[C@@H](C)CN1C[C@@]1(O)CC[C@@]2(C)[C@@H](CC[C@@H]3[C@@H]2CC[C@]2(C)C(=O)CC[C@@H]32)C1`: the inhibition in assay [5] was found to be 55%; in assay [2], 84%; in assay [3], 26%.

With `C[C@]12CC[C@](O)(CN3CCN(Cc4cccnc4)CC3)C[C@@H]1CC[C@@H]1[C@@H]2CC[C@]2(C)C(=O)CC[C@@H]12`, the inhibition in assay [5] was determined as 63%; in assay [2], 33%; in assay [3], 10%.

Regarding `C[C@]12CC[C@](O)(CN3CCN(C(=O)C4CCCCC4)CC3)C[C@@H]1CC[C@@H]1[C@@H]2CC[C@]2(C)C(=O)CC[C@@H]12`, the inhibition turned out to be 70% in assay [5], 75% in assay [2] and 19% in assay [3].

Consider `C[C@]12CC[C@@]3(C[C@@H]1CC[C@@H]1[C@@H]2CC[C@]2(C)C(=O)CC[C@@H]12)CN(CCO)C(=O)O3`, for which the inhibition in assay [1] came to 16%; in assay [2], 9%; in assay [3], 0%; in assay [4] it was 38%.

With `Cc1ccc(CN2C[C@]3(CC[C@@]4(C)[C@@H](CC[C@@H]5[C@@H]4CC[C@]4(C)C(=O)C(C)(C)C[C@@H]54)C3)OC2=O)cc1`, the inhibition in assay [1] is 18%; in assay [2] it was 22%; in assay [3], 2%; in assay [4], 74%.

For the molecule `C[C@@H]1CN(Cc2cccc(C(F)(F)F)c2)[C@@H](C)CN1C[C@@]1(O)CC[C@@]2(C)[C@@H](CC[C@@H]3[C@@H]2CC[C@]2(C)C(=O)CC[C@@H]32)C1`, the inhibition in assay [5] came out at 78%; in assay [2] it was 89%; in assay [3], 31%.

Take `Cc1ccc(CN2C[C@]3(CC[C@@]4(C)[C@@H](CC[C@@H]5[C@@H]4CC[C@]4(C)C(=O)CC[C@@H]54)C3)OC2=O)cc1`: the inhibition came out at 38% in assay [1], 81% in assay [2], 17% in assay [3] and 93% in assay [4].

Consider `Cc1cccc(OCCN2C[C@]3(CC[C@@]4(C)[C@@H](CC[C@@H]5[C@@H]4CC[C@]4(C)C(=O)CC[C@@H]54)C3)OC2=O)c1`, for which the inhibition in assay [1] turned out to be 40%; in assay [2], 85%; in assay [3], 13%; in assay [4], 95%.

Take `C[C@]12CC[C@](O)(CN3CCC(Cc4ccccc4)CC3)C[C@@H]1CC[C@@H]1[C@@H]2CC[C@]2(C)C(=O)CC[C@@H]12`: the inhibition in assay [5] worked out at 52%; in assay [2], 82%; in assay [3], 40%; in assay [4] it was 90%.

`C[C@]12CC[C@@]3(C[C@@H]1CC[C@@H]1[C@@H]2CC[C@]2(C)C(=O)CC[C@@H]12)CN(CCBr)C(=O)O3`: the inhibition in assay [1] turned out to be 31%; in assay [2] it was 69%; in assay [3], 17%; in assay [4] it was 93%.

With `C[C@]12CC[C@@]3(C[C@@H]1CC[C@@H]1[C@@H]2CC[C@]2(C)C(=O)CC[C@@H]12)CN(C1CCCCC1)C(=O)O3`, the inhibition in assay [1] came to 29%; in assay [2] it was 75%; in assay [3] it was 13%; in assay [4] it was 78%.

On to `C[C@@H]1CN(Cc2cccc(SC(F)(F)F)c2)[C@@H](C)CN1C[C@@]1(O)CC[C@@]2(C)[C@@H](CC[C@@H]3[C@@H]2CC[C@]2(C)C(=O)CC[C@@H]32)C1`, for which the inhibition stood at 58% in assay [5], 88% in assay [2] and 18% in assay [3].

With `C[C@@H]1CN(Cc2cccnc2)[C@@H](C)CN1C[C@@]1(O)CC[C@@]2(C)[C@@H](CC[C@@H]3[C@@H]2CC[C@]2(C)C(=O)CC[C@@H]32)C1`, the figures for the inhibition in assay [5], in assay [2] and in assay [3] were 58%, 47% and 17%, respectively.

Take `COc1ccc(CN2C[C@]3(CC[C@@]4(C)[C@@H](CC[C@@H]5[C@@H]4CC[C@]4(C)C(=O)CC[C@@H]54)C3)OC2=O)cc1`: the inhibition in assay [1] was 43%; in assay [2] it was 84%; in assay [3] it was 5%; in assay [4] it was 93%.

For the molecule `C[C@]12CC[C@@]3(C[C@@H]1CC[C@@H]1[C@@H]2CC[C@]2(C)C(=O)CC[C@@H]12)CN(CCN1CCCCC1)C(=O)O3`, the inhibition is 10% in assay [1], 0% in assay [2], 0% in assay [3] and 21% in assay [4].

Regarding `C[C@]12CC[C@](O)(CN3CCN(Cc4cccc(SC(F)(F)F)c4)CC3)C[C@@H]1CC[C@@H]1[C@@H]2CC[C@]2(C)C(=O)CC[C@@H]12`, the results for the inhibition in assay [5], in assay [2] and in assay [3] were 62%, 91% and 3%, respectively.

On to `C[C@]12CC[C@](O)(CN3CCN(Cc4cc(C(F)(F)F)cc(C(F)(F)F)c4)CC3)C[C@@H]1CC[C@@H]1[C@@H]2CC[C@]2(C)C(=O)CC[C@@H]12`, for which the inhibition in assay [1] was 25%; in assay [2], 83%; in assay [3] it was 25%.

As to `C[C@]12CC[C@@]3(C[C@@H]1CC[C@@H]1[C@@H]2CC[C@]2(C)C(=O)CC[C@@H]12)CN(Cc1ccc(C(F)(F)F)nc1)C(=O)O3`, the figures for the inhibition in assay [1], in assay [2] and in assay [3] were 36%, 65% and 3%, respectively.

Turning to `C[C@]12CC[C@](O)(CN3CCN(S(=O)(=O)c4ccccc4C(F)(F)F)CC3)C[C@@H]1CC[C@@H]1[C@@H]2CC[C@]2(C)C(=O)CC[C@@H]12`, the values for the inhibition in assay [1], in assay [2] and in assay [3] were 63%, 92% and 45%, respectively.

Consider `C[C@]12CC[C@@]3(C[C@@H]1CC[C@@H]1[C@@H]2CC[C@]2(C)C(=O)CC[C@@H]12)CN(Cc1cc(C(F)(F)F)cc(C(F)(F)F)c1)C(=O)O3`, for which the results for the inhibition in assay [1], in assay [2] and in assay [3] were 35%, 66% and 12%, respectively.
